Measured values published in ChEMBL document CHEMBL2390921, “A novel benzazepinone sodium channel blocker with oral efficacy in a rat model of neuropathic pain” (Bioorg Med Chem Lett, 2013).

Columns and labels:
[1] = molecular target: T1, Sodium channel protein type 5 subunit alpha (Homo sapiens, UniProt Q14524); experiment: Binding affinity to resting state of human NaV1.5 channel by whole-cell patch clamp assay; details: read-out: K
[2] = molecular target: T2, Sodium channel protein type 9 subunit alpha (Homo sapiens, UniProt Q15858); experiment: Binding affinity to inactivated state of human NaV1.7 channel assessed as inhibition of current evoked by 6 ms depolarizations to 0 mV from holding potential -70 mV at 3 uM by whole-cell patch clamp assay relative to vehicle-treated control
Target sequence in this assay (Q15858 whole entry, looked up): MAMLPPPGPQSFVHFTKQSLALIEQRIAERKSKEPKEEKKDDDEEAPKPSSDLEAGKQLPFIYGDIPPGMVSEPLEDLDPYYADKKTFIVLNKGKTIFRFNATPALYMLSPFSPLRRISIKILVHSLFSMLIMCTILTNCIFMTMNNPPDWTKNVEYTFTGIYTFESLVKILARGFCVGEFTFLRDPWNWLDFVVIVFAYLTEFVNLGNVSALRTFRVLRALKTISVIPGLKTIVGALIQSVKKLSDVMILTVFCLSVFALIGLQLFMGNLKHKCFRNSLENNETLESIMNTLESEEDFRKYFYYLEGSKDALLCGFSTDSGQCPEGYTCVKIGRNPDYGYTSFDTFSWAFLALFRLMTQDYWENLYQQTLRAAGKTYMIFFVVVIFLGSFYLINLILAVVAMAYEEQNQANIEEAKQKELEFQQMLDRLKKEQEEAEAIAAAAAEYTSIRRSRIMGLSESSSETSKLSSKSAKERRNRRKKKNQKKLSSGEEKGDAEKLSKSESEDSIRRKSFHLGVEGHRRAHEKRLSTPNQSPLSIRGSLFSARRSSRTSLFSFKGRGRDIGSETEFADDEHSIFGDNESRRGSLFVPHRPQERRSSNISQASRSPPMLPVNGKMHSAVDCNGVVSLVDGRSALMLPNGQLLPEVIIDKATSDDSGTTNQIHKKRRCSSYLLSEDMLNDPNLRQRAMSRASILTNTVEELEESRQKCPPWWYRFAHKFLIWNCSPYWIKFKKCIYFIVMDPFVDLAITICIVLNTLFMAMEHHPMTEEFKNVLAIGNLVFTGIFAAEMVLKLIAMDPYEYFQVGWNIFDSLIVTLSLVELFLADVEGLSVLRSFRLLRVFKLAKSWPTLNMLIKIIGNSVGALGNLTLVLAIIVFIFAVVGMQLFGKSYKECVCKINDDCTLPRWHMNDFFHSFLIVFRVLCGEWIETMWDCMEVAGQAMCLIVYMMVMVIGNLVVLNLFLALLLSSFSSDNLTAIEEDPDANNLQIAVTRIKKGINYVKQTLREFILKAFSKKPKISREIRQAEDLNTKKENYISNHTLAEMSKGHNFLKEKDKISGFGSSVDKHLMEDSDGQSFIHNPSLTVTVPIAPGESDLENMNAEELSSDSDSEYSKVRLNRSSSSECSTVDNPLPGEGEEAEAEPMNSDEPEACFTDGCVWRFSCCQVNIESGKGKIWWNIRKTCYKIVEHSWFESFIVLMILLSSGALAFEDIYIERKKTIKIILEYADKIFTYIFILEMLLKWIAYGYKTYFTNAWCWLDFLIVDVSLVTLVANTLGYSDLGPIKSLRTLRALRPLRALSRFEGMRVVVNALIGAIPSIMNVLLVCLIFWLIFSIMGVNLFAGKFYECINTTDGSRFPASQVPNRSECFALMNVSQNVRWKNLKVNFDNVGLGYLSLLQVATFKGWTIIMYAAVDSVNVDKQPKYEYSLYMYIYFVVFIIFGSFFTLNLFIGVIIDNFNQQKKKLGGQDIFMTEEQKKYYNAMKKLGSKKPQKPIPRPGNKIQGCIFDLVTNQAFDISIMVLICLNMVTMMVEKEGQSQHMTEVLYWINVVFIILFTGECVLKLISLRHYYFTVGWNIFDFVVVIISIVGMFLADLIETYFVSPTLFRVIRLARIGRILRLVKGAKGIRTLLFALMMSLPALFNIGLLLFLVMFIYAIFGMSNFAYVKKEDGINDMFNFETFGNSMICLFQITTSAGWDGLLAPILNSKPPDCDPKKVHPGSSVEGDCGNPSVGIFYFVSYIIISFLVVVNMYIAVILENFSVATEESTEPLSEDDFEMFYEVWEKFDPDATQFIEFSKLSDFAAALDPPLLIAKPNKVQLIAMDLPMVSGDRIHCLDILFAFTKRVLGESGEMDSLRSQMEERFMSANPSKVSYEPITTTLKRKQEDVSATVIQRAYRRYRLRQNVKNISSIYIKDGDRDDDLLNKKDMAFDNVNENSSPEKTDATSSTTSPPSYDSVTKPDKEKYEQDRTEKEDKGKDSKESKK

Rattus norvegicus [3] = experiment: Analgesic activity in rat spinal nerve ligation neuropathic pain model assessed as reversal of allodynia at 3 mg/kg, po measured at 2 hrs relative to control; type: functional
Summary of the method: (§1)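 Rat spinal nerve ligation model. Seven days after surgery, rats received a single oral dose (3, 10 or 30 mg/kg) of test agent or vehicle. Tactile allodynia was scored at 2, 4, 8 and 24 h post-dose with calibrated von Frey filaments using an up-down paradigm. Threshold is the force giving a 50% withdrawal rate. %MPE = (post-compound − post-SNL)/(pre-SNL − post-SNL) × 100, where 100% is full reversal.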

Rattus norvegicus [4] = experiment: Analgesic activity in rat spinal nerve ligation neuropathic pain model assessed as reversal of allodynia at 30 mg/kg, po measured at 8 hrs relative to control; type: functional; summary of the method: as §1
Rattus norvegicus [5] = experiment: Analgesic activity in rat spinal nerve ligation neuropathic pain model assessed as reversal of allodynia at 10 mg/kg, po measured at 2 hrs relative to control; type: functional; summary of the method: as §1
Rattus norvegicus [6] = experiment: Analgesic activity in rat spinal nerve ligation neuropathic pain model assessed as reversal of allodynia at 3 mg/kg, po measured at 8 hrs relative to control; type: functional; summary of the method: as §1
[7] = molecular target: Kappa-type opioid receptor (Homo sapiens) (UniProt P41145); experiment: Binding affinity to kappa opioid receptor (unknown origin) at 25 uM relative to control
[8] = molecular target: Delta-type opioid receptor (Homo sapiens) (UniProt P41143); experiment: Binding affinity to delta opioid receptor (unknown origin) at 25 uM relative to control
Rattus norvegicus [9] = experiment: Analgesic activity in po dosed rat spinal nerve ligation neuropathic pain model assessed as reversal of allodynia measured at 2 to 4 hrs; type: functional; summary of the method: as §1
Rattus norvegicus [10] = experiment: Analgesic activity in rat spinal nerve ligation neuropathic pain model assessed as reversal of allodynia at 30 mg/kg, po measured at 2 hrs relative to control; type: functional; summary of the method: as §1
[11] = Oral bioavailability in Sprague-Dawley rat at 3 mg/kg; type: ADME, organism-based; details: in vivo
Summary of the method: (§2)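 Fasted male Sprague–Dawley rats (n = 3 per route) were dosed with 1.5 mg/mL solutions in PEG300/water or DMSO/PEG300/water, either 1.0 mg/kg iv via femoral-vein cannula or 3.0 mg/kg by oral gavage. Blood was sampled at 5 min (iv only), 15 and 30 min, and 1, 2, 4, 6 and 8 h. Plasma levels were measured by LC–MS/MS after acetonitrile protein precipitation.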

Rattus norvegicus [12] = experiment: Dose normalized AUC in Sprague-Dawley rat at 3 mg/kg, po; type: ADME, organism-based; parameters: dose 3 mg/kg, route oral; details: in vivo; summary of the method: as §2
Rattus norvegicus [13] = experiment: Analgesic activity in rat spinal nerve ligation neuropathic pain model assessed as reversal of allodynia at 10 mg/kg, po measured at 4 hrs relative to control; type: functional; summary of the method: as §1
[14] = molecular target: Mu-type opioid receptor (Homo sapiens) (UniProt P35372); experiment: Binding affinity to mu opioid receptor (unknown origin) at 25 uM relative to control
[15] = molecular target: T3, B1 bradykinin receptor (Homo sapiens) (UniProt P46663); experiment: Binding affinity to BK1 receptor (unknown origin) at 25 uM relative to control
T3 sequence (whole entry): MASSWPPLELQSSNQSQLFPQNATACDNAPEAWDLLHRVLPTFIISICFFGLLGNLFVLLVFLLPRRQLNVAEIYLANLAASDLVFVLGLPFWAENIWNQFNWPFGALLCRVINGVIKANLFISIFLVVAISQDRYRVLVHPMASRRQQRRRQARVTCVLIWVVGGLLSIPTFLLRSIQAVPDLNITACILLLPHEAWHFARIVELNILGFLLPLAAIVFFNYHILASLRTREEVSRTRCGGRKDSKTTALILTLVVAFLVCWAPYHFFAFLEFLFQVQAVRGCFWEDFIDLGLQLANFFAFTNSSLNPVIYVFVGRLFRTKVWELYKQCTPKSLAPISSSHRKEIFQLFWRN

[16] = molecular target: T1, Sodium channel protein type 5 subunit alpha; experiment: Binding affinity to inactivated state of human NaV1.5 channel by whole-cell patch clamp assay; details: read-out: K
[17] = molecular target: T2, Sodium channel protein type 9 subunit alpha; experiment: Binding affinity to inactivated state of human NaV1.7 channel by whole-cell patch clamp assay
Summary of the method: (§3)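 Manual whole-cell voltage clamp measuring block of resting and inactivated channel states at room temperature. Data acquired at 50 kHz, filtered at 10 kHz. Bath: 40 mM NaCl, 120 mM NMDG-Cl, 1 mM KCl, 2.7 mM CaCl2, 0.5 mM MgCl2, 10 mM NMDG-HEPES, pH 7.4.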
Target sequence in this assay (Q15858 whole entry, looked up): as the sequence (Q15858 whole entry, looked up) above

[18] = Plasma clearance in Sprague-Dawley rat at 3 mg/kg, po and 1 mg/kg, iv; type: ADME, organism-based; summary of the method: as §2
Rattus norvegicus [19] = experiment: Analgesic activity in rat spinal nerve ligation neuropathic pain model assessed as reversal of allodynia at 30 mg/kg, po measured at 4 hrs relative to control; type: functional; summary of the method: as §1
[20] = molecular target: Sodium channel protein type 10 subunit alpha (Homo sapiens) (UniProt Q9Y5Y9); experiment: Binding affinity to inactivated state of NaV1.8 channel (unknown origin) by whole-cell patch clamp assay; summary of the method: as §3
Rattus norvegicus [21] = experiment: Analgesic activity in rat spinal nerve ligation neuropathic pain model assessed as reversal of allodynia at 3 mg/kg, po measured at 4 hrs relative to control; type: functional; summary of the method: as §1
Rattus norvegicus [22] = experiment: Analgesic activity in rat spinal nerve ligation neuropathic pain model assessed as reversal of allodynia at 3 mg/kg, po measured at 24 hrs relative to control; type: functional; summary of the method: as §1
[23] = molecular target: Prostaglandin G/H synthase 1 (Homo sapiens) (UniProt P23219); experiment: Binding affinity to COX1 (unknown origin) at 25 uM relative to control
Rattus norvegicus [24] = experiment: Analgesic activity in po dosed rat spinal nerve ligation neuropathic pain model assessed as reversal of allodynia measured after 4 hrs; type: functional, organism-based; summary of the method: as §1
Rattus norvegicus [25] = experiment: Neurotoxicity in rat assessed as motor impairment at 30 to 100 mg/kg, po after 2 to 4 hrs by rotarod test; type: toxicity, organism-based; parameters: route oral; details: in vivo
Summary of the method: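 Rats were trained on a rotarod for 3 min at 10 rpm, then given a single oral dose of test agent or vehicle and tested at 2 and 4 h post-dose. During testing the rod ran at 10 rpm for 60 s, then accelerated to 60 rpm. Time to fall after the start of acceleration was recorded. Impairment was defined as >20% reduction in latency.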

Rattus norvegicus [26] = experiment: Analgesic activity in rat spinal nerve ligation neuropathic pain model assessed as reversal of allodynia at 10 mg/kg, po measured at 24 hrs relative to control; type: functional; summary of the method: as §1
[27] = molecular target: T2, Sodium channel protein type 9 subunit alpha; experiment: Inhibition of human NaV1.7 channel expressed in HEK293 cells by FRET assay; type: cell-based
Summary of the method: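 HEK293 cells stably expressing human Nav1.7. Channel block was read in a functional membrane-potential assay based on FRET between two membrane-associated dyes; IC50 determined.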
Target sequence in this assay (Q15858 whole entry): as the sequence (Q15858 whole entry, looked up) above

[28] = Half life in Sprague-Dawley rat at 3 mg/kg, po and 1 mg/kg, iv; type: ADME, organism-based; details: in vivo; summary of the method: as §2
Rattus norvegicus [29] = experiment: Analgesic activity in rat spinal nerve ligation neuropathic pain model assessed as reversal of allodynia at 30 mg/kg, po measured at 24 hrs relative to control; type: functional; summary of the method: as §1

T1 sequence (Q14524 whole entry): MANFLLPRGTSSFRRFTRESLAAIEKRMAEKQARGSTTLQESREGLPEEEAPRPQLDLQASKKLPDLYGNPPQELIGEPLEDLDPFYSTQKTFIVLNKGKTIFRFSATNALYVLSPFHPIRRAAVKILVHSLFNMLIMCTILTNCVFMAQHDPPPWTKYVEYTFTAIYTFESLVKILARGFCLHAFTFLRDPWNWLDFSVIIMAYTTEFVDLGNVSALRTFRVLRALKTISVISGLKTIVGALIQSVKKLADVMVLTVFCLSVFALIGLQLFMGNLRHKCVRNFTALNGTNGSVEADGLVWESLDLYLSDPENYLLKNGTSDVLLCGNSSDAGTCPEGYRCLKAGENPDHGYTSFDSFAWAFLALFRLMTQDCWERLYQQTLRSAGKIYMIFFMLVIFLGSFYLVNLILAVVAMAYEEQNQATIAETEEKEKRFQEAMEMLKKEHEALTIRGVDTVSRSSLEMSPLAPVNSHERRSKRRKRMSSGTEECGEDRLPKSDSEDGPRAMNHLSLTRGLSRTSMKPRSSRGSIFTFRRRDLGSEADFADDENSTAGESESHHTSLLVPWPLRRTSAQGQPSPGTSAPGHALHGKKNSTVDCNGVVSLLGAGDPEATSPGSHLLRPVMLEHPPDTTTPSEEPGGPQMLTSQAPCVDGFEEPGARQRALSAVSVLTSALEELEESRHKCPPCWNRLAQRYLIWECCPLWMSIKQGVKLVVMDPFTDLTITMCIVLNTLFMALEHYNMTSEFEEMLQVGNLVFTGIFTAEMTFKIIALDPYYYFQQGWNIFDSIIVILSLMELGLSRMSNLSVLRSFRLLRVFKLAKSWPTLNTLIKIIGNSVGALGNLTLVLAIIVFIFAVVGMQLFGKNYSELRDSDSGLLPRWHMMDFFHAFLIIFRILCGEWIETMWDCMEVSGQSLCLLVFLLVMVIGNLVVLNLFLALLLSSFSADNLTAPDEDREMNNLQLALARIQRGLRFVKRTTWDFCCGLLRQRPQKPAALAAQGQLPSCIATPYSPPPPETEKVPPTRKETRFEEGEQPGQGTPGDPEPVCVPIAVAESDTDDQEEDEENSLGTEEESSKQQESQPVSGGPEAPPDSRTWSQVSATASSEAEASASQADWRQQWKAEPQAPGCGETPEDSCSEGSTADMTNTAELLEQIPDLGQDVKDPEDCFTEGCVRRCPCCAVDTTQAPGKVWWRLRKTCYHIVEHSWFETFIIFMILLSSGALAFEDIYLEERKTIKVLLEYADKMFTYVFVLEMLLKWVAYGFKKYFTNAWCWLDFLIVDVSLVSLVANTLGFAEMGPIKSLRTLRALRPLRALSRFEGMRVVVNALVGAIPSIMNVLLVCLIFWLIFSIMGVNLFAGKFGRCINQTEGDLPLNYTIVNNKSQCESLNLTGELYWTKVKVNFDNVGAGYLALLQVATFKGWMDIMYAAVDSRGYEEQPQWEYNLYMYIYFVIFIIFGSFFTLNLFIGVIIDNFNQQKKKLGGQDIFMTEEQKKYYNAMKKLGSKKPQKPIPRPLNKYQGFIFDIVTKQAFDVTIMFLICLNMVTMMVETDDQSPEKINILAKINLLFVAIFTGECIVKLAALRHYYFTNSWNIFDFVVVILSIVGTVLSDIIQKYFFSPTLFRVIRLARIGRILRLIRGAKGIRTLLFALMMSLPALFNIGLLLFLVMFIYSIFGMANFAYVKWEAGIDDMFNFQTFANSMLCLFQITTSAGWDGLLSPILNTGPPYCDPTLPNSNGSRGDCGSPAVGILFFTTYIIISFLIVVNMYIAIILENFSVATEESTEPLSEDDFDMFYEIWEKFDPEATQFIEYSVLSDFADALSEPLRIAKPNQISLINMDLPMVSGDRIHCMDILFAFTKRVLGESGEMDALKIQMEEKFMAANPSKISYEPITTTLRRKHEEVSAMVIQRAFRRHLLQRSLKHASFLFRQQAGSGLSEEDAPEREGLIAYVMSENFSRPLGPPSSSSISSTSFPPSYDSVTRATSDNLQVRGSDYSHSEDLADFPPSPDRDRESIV
Chain of Mu-type opioid receptor (Homo sapiens) (P35372 whole entry): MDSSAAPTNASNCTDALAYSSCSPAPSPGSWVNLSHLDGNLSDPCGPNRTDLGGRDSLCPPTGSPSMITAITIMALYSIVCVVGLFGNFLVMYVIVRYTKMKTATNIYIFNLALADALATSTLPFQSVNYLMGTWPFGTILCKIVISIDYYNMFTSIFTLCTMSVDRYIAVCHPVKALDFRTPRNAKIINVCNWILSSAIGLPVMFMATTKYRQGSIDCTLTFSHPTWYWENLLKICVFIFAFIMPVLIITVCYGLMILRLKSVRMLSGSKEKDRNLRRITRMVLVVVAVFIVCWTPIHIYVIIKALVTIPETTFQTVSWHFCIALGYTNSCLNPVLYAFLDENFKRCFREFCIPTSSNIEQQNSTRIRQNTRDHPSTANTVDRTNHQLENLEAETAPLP
Chain of Delta-type opioid receptor (Homo sapiens) (P41143 whole entry): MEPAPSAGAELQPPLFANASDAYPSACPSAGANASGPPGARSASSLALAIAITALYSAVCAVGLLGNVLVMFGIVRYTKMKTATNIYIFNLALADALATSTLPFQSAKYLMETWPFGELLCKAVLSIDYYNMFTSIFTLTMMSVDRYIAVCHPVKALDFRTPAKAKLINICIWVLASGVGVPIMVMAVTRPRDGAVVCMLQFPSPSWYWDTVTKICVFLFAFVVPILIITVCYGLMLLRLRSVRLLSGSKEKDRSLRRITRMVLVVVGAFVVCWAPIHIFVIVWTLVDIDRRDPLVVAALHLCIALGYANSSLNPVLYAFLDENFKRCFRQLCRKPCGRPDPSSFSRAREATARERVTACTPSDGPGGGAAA

inhibition [2]: 48%
Activity [7]: < 50%
Activity [8]: < 50%
bioavailability [11]: 100%
AUC/dose (Rattus norvegicus [12]): 0.72 µM·h/mg/kg
Activity [14]: < 50%
Activity [15]: < 50%
K [17]: 0.44 µM
clearance [18]: 43 mL/min/kg
K [20]: 3.02 µM
Activity [23]: < 50%
IC50 [27]: 0.117 µM
half-life [28]: 1.9 h
SMILES: O=C(N[C@H](Cc1ccccc1F)C(=O)N[C@@H]1CCc2c(F)c(F)cc(F)c2N(C2CC2)C1=O)C1CC1C(F)(F)F (some centres undefined)
Kd [1]: > 10 µM
Activity (Rattus norvegicus [3]): 15%
Activity (Rattus norvegicus [4]): 28%
Activity (Rattus norvegicus [5]): 43%
Activity (Rattus norvegicus [6]): 7%
ED50 (Rattus norvegicus [9]): 15 mg/kg
Activity (Rattus norvegicus [10]): 62%
Activity (Rattus norvegicus [13]): 39%
Kd [16]: 2.38 µM
Activity (Rattus norvegicus [19]): 55%
Activity (Rattus norvegicus [21]): 18%
Activity (Rattus norvegicus [22]): 1%
Activity (Rattus norvegicus [24]): Dose-dependent effect
Activity (Rattus norvegicus [25]): Non-toxic
Activity (Rattus norvegicus [26]): 4%
Activity (Rattus norvegicus [29]): 10%
